ChEMBL document CHEMBL4014289, “Synthesis and evaluation of a ligand targeting the μ and δ opioid receptors for drug delivery to lung cancer” (Bioorg Med Chem Lett, 2017)
Activity calls are given as the source filed them. No cut-off for these calls is given here.

Key:
[1] = system: Intestine; experiment: Drug uptake in Nu/Nu mouse intestine xenografted with HEK cells expressing mu opioid receptor (unknown origin); assay type: ADME, tissue-based
Procedure, shortened: (§1)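 Mice carrying HEK xenografts transfected with μ (HEK-mu) or δ (HEK-delta) opioid receptor. […] Mice were sacrificed at 4 h, and organs and tissues were collected and weighed. Radioactivity was counted against a standard tube and expressed as %ID/gram.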

[2] = system: Kidney; experiment: Drug uptake in Nu/Nu mouse kidney xenografted with HEK cells expressing mu opioid receptor (unknown origin); assay type: ADME, tissue-based; procedure, shortened: as §1
[3] = Drug uptake in Nu/Nu mouse skin xenografted with HEK cells expressing mu opioid receptor (unknown origin); assay type: ADME, Zone of skin; procedure, shortened: as §1
[4] = Drug uptake in Nu/Nu mouse tumor xenografted with HEK cells expressing mu opioid receptor (unknown origin); assay type: ADME, Neoplasm; procedure, shortened: as §1
[5] = molecular target: Mu-type opioid receptor (Homo sapiens) (UniProt P35372); experiment: Binding affinity to mu opioid receptor (unknown origin) expressed in HEK cells at 25 nM by confocal microscopic method; assay type: cell-based
Mu-type opioid receptor (Homo sapiens), sequence (P35372 whole entry): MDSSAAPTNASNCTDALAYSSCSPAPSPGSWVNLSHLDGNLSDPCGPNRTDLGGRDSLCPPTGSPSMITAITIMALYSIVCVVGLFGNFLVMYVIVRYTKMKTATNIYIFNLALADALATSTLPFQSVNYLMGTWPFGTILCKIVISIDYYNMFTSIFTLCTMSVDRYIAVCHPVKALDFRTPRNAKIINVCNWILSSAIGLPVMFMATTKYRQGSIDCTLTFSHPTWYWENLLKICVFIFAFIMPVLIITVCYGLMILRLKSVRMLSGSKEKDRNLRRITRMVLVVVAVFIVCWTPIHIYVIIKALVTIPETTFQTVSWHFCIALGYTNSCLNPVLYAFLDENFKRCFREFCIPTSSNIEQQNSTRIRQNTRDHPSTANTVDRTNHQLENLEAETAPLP
Procedure, shortened: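 HEK cells transfected to overexpress the μ-opioid receptor were treated with 25 nM rhodamine-labelled naltrexone-derived conjugate for 1 h. […] Cell-associated fluorescence and internalisation were imaged by confocal microscopy.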

[6] = molecular target: Delta-type opioid receptor (Homo sapiens) (UniProt P41143); experiment: Binding affinity to delta opioid receptor (unknown origin) expressed in HEK cells at 10 nM in presence of DOR antagonist […] after 1 hr by confocal microscopic method; assay type: cell-based
Delta-type opioid receptor (Homo sapiens), sequence (P41143 whole entry): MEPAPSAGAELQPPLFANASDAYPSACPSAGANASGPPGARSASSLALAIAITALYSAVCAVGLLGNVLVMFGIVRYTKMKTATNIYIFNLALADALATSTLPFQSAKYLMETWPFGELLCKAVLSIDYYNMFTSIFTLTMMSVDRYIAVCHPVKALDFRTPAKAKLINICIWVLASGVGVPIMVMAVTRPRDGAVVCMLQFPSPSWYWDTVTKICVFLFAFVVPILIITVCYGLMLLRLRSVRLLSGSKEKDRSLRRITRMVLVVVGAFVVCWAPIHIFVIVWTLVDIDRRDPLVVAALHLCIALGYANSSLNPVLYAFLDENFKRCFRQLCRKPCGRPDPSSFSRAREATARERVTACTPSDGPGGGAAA
Procedure, shortened: (§2)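 HEK cells transfected to overexpress the δ-opioid receptor were incubated with a rhodamine-labelled naltrexone-derived conjugate for 1 h. They were given the conjugate alone or with a 100-fold higher concentration of naltrindole as competitor. Uptake and internalisation were imaged by confocal microscopy.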

[7] = molecular target: Delta-type opioid receptor (Homo sapiens) (UniProt P41143); experiment: Binding affinity to delta opioid receptor (unknown origin) expressed in HEK cells at 10 nM by confocal microscopic method; assay type: cell-based; procedure, shortened: as §2
[8] = system: Spleen; experiment: Drug uptake in Nu/Nu mouse spleen xenografted with HEK cells expressing delta opioid receptor (unknown origin); assay type: ADME, tissue-based; procedure, shortened: as §1
[9] = Drug uptake in Nu/Nu mouse tumor xenografted with HEK cells expressing delta opioid receptor (unknown origin); assay type: ADME, Neoplasm; procedure, shortened: as §1
[10] = system: Liver; experiment: Drug uptake in Nu/Nu mouse liver xenografted with HEK cells expressing delta opioid receptor (unknown origin); assay type: ADME, tissue-based; procedure, shortened: as §1
[11] = Drug uptake in Nu/Nu mouse skin xenografted with HEK cells expressing delta opioid receptor (unknown origin); assay type: ADME, Zone of skin; procedure, shortened: as §1
[12] = system: Heart; experiment: Drug uptake in Nu/Nu mouse heart xenografted with HEK cells expressing delta opioid receptor (unknown origin); assay type: ADME, tissue-based; procedure, shortened: as §1
[13] = system: Kidney; experiment: Drug uptake in Nu/Nu mouse kidney xenografted with HEK cells expressing delta opioid receptor (unknown origin); assay type: ADME, tissue-based; procedure, shortened: as §1
[14] = system: Intestine; experiment: Drug uptake in Nu/Nu mouse intestine xenografted with HEK cells expressing delta opioid receptor (unknown origin); assay type: ADME, tissue-based; procedure, shortened: as §1
[15] = Displacement of [3H]DADLE from delta opioid receptor in guinea pig brain membrane; assay type: cell membranes, Cavia porcellus
[16] = Antitumor activity against human SQC cells xenografted in nude mouse model assessed as tumor growth inhibition at 0.1 mg/kg administered daily relative to control; assay type: functional; settings: read-out: TGI

NC(CNC(=O)CCOCCOCCOCCOCCNC(=O)CCC(=O)NCC(=O)NCC(=O)N[C@@H]1CC[C@@]2(O)[C@H]3Cc4ccc(O)c5c4[C@@]2(CCN3CC2CC2)[C@H]1O5)C(=O)NC(CC(=O)O)C(=O)NC(CS)C(=O)O (stereo partly specified)
Drug uptake [1]: Active
Drug uptake [2]: Active
Drug uptake [3]: Active
Drug uptake [4]: Active

CCN(CC)c1ccc2c(-c3ccc(NC(=S)NCC(=O)NCC(=O)N[C@@H]4CC[C@@]5(O)[C@H]6Cc7ccc(O)c8c7[C@@]5(CCN6CC5CC5)[C@H]4O8)cc3C(=O)O)c3ccc(=[N+](CC)CC)cc-3oc2c1
Activity [5]: Active

CCN(CC)c1ccc2c(-c3ccc(NC(=S)NCCCCCn4cc(-c5ccc(C(=O)N[C@@H]6CC[C@@]7(O)[C@H]8Cc9ccc(O)c%10c9[C@@]7(CCN8CC7CC7)[C@H]6O%10)cn5)nn4)cc3C(=O)O)c3ccc(=[N+](CC)CC)cc-3oc2c1
Activity [6]: Active
Activity [7]: Active

NC(CNC(=O)CCOCCOCCOCCOCCNC(=O)CCC(=O)NCCCCCn1cc(-c2ccc(C(=O)N[C@@H]3CC[C@@]4(O)[C@H]5Cc6ccc(O)c7c6[C@@]4(CCN5CC4CC4)[C@H]3O7)cn2)nn1)C(=O)NCC(N)C(=O)NC(CC(=O)O)C(=O)NC(CS)C(=O)O (stereo partly specified)
Drug uptake [8]: Active
Drug uptake [9]: Active
Drug uptake [10]: Active
Drug uptake [11]: Active
Drug uptake [12]: Active
Drug uptake [13]: Active
Drug uptake [14]: Active

O=C1CC[C@@]2(O)[C@H]3Cc4ccc(O)c5c4[C@@]2(CCN3CC2CC2)[C@H]1O5 [NALTREXONE]
Ki [15]: 10.5 nM
inhibition in vivo at 0.1 mg/kg [16]: 84%
